# In the library only some 4.8% were active in any assay of this set; here they are far more common.
# CHOP UPR activ: apoptotic UPR (CHOP) activation | CHO-CHOP luciferase reporter, luminescence; percent of tunicamycin response over DMSO baseline | activation, % at 10 µM | 330,000 tested, 0.34% active | AID 449763;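 active means at 10 µM dose, activation of 40% or more, normalized to positive control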;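 further: 100% = tunicamycin at 10 µg/mL and 0% = DMSO alone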
#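 System: CHO-CHOP luciferase reporter cell line; amount: 500 cells/well; buffer or medium: F12 medium containing 10% fetal bovine serum; incubation: 6 h compound exposure at 37 °C after overnight seeding; measured by: luciferase luminescence after 10 min with Steady-Glo reagent; evaluation: % reporter activation, DMSO baseline versus tunicamycin full activation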
# Beta apoptosis: beta cell apoptosis inhibition; 300,000 tested, 0.8% active; protection from apoptosis, % (no concentration beside the values); AID 435005; INS-1E cytokine-induced death, ATP luminescence, 48 h; percent of positive-control rescue, neutral wells zero;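 active means Every replicate reaches about 75%, or at least half do and their mean reaches it too, limit read from the data; inconclusive means At least half of replicates reach the limit but their mean does not; inactive means Under half of replicates reach the limit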;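 further: 0% = cytokine-treated negative control wells and 100% = positive control rescue; higher means more ATP so stronger rescue from cytokine killing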
# CSC inhib: blocks cancer stem cells. 300,000 tested, 1.1% active. inhibition, % at 7.5 µM. AID 2717. cancer stem cell-like cells viability, luminescence; in the data active means inhibition above about 75%; inconclusive means no clear call, values can overlap the other calls; tested in HMLE shEcad cells
# Mdm2-MdmX inh: disrupts the human Mdm2-MdmX interaction; inhibition, % at 8 µM; 330,000 tested, 3% active; SaOS-2 split-luciferase Mdm2/MdmX complementation, luminescence;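 active means inhibition of at least 50% at 8 µM in the primary screen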
# XBP1 UPR activ: adaptive UPR (XBP1) activation; CHO-XBP1 luciferase reporter, IRE1-XBP1 UPR activation, luminescence; percent of tunicamycin response, DMSO as zero; activation, % at 20 µM; 330,000 tested, 0.33% active;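 active means versus positive control, 20 µM dose yields 30% or more activation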;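 further: 100% = tunicamycin at 10 µg/mL and 0% = DMSO only wells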
#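 Signal: luciferase luminescence; Assay system: CHO-XBP1 luciferase reporter cells; Amount: one thousand reporter cells per well; Dosing: 20 µM single concentration, DMSO 1%; Benchmarks: high control tunicamycin 10 µg/mL final, low control DMSO vehicle only; Schedule: 6 h compound exposure at 37 °C, 5% CO2; Evaluation: percent activation relative to tunicamycin reference.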
# SKKanGAS inh: inhibitors of SKKanGAS S. pyogenes growth in kanamycin (SK-promoter or general growth effect) | inhibition, % at 7.5 µM | BacTiter-Glo, 6 h | 300,000 tested, 1.3% active;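 active means mean replicate score, as percent of positive control median, at least 50; inconclusive means mean below 50 but one replicate at or above 50; inactive means mean and every replicate below 50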;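 further: strain carries kanamycin resistance gene driven by streptokinase promoter and grows in 40 µg/ml kanamycin; loss of luminescence reflects streptokinase promoter inhibition or plain growth inhibition; 0% = median of DMSO wells and 100% = positive control at its reference dose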
# Mdm2 MdmX conf: human Mdm2/MdmX binding inhibition, confirmed. shares compounds with Mdm2-MdmX inh. luminescent assay. inhibition, % at 8 µM. 10,000 tested, 55% active. AID 489028; in the data active means inhibition above about 40%
# Full FLuc ctr: counter-screen for Mdm2/MdmX inhibitors: full-length luciferase; inhibition, % at 8 µM; AID 504607; SaOS-2 full-length luciferase counterscreen, luminescence; 6,200 tested, 77% active; shares compounds with Mdm2-MdmX inh;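 active means mean inhibition at 8 µM reaching about 37%, which flags the compound as non-specific, limit read from the data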;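 further: p53-null SaOS-2 cells with luciferase driven by a doxycycline-inducible promoter; compound on cells about two nights before reading with doxycycline added after day one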
# * marks the source's active call; other numbers are inactive results; ? = inconclusive; / = no result given.
SMILES,CHOP UPR activ,Beta apoptosis,CSC inhib,Mdm2-MdmX inh,XBP1 UPR activ,SKKanGAS inh,Mdm2 MdmX conf,others
CCOc1ccc(CCNC(=O)CN2C(=O)CCSc3ccccc32)cc1,1,-1,-20,-21,-1,-4,/,
CCc1cccc(NC(=O)C2CCCN(S(=O)(=O)c3cccnc3)C2)c1 (stereo unspecified),1,-7,-4,8,-5,12,/,
O=C(CCN1C(=O)/C(=C/c2ccccc2)SC1=S)NCCc1ccc(O)cc1,-2,-13,21,98*,-5,0,88*,Full FLuc ctr=60*
COc1ccccc1/C=C1\SC(=S)N(CCC(=O)NCCc2ccc(O)cc2)C1=O,7,/,-17,60*,1,23,38,Full FLuc ctr=69*
CC(C)Oc1ccccc1C1CC(=O)Nc2cc3c(cc21)OCO3 (stereo unspecified),-2,34,54,70*,7,-15,61*,Full FLuc ctr=84*
O=C(/C=C/c1ccc(Br)cc1)c1ccc(NC2=NCCCS2)cc1,3,36,/,101*,14,11,39,Full FLuc ctr=77*
CC1Cc2ccccc2N1C(=O)c1cc2c(=O)n3ccccc3nc2n1C (stereo unspecified),3,0,18,53*,5,2,10,
COC(=O)C1C(O)=C(C(C)=Nc2cccc3ccccc23)C(=O)CC1(C)C (stereo unspecified),-1,-5,-8,29,-2,-1,/,
CC(=O)c1ccc(NC(=O)CSc2nc(N3CCOCC3)nc(N3CCOCC3)n2)cc1,2,5,30,-23,3,-7,/,
CNCc1ccccc1Sc1cc(O)ccc1O,16,-2,/,91*,2,/,19,
CNC(=S)N(CCCN(C)C)Cc1cc2cc3c(cc2[nH]c1=O)OCCO3,0,-3,2,-1,-4,1,/,
CCCC(=O)N1CCN(c2ccc(NC(=O)c3cc4ccccc4o3)cc2Cl)CC1,-6,68,90*,100*,-8,37,59*,Full FLuc ctr=13
COc1ccc(-c2cc(C(F)(F)F)nc(-n3ccnc3C)n2)cc1,1,-3,7,55*,4,-7,36,
O=C(O)CN1C(=O)/C(=C/C=C/c2ccccc2)SC1=S,-2,-2,-7,-26,-1,3,/,
COC(=O)C1=C(C(=O)OC)[C@@H]2N(Cc3ccccc3)c3ccccc3[C@@]23C[C@@H](C(=O)OC)N(C(=O)c2cc(C)oc2C)C3=N1,2,2,26,57*,-1,6,7,
COC(=O)c1c(-c2ccc(OC)c(OC)c2)csc1N,1,-6,22,6,-1,4,/,
CCOC(=O)c1c(NC(=O)C(=O)N/N=C/c2ccccc2OC)sc2c1CCCCC2,3,-8,14,9,1,14,/,
C=CCN1C(=O)[C@@H]2Cc3c([nH]c4ccccc34)C(c3cc(OC)c(OC)c(OC)c3)N2C1=S (stereo partly specified),0,7,28,51*,0,25,22,
CCCCCCSc1cc(-c2nc3cc(C)ccn3c2NC2CCCCC2)ccc1OC,0,9,43,6,-4,33,/,
N#CCC(=O)Nc1ccc(C(=O)OC(C(=O)Nc2cc(C(F)(F)F)ccc2Cl)c2ccccc2)cc1 (stereo unspecified),2,-6,14,52*,-4,61*,39,Full FLuc ctr=71*
CC1C/C(=C/c2ccccn2)C(=O)/C(=C/c2ccccn2)C1 (stereo unspecified),14,-12,5,98*,-6,-23,100*,Full FLuc ctr=51*
Cc1ccc(-c2csc3ncnc(NCCN4CCOCC4)c23)cc1,-2,-3,0,54*,1,-3,32,
CCCCCn1c(N)c(-c2nc3ccccc3o2)c2c([N+](=O)[O-])nn(C)c(=O)c21,/,-9,-18,/,/,0,/,
CCCNC(=O)c1ccc2c(=O)c(O)c(C)[nH]c2c1,-1,-4,-5,0,-1,-2,/,
COc1cc(C#Cc2c(-c3cncn3C)n(C)c3ccc(Br)cc23)cc(OC)c1,8,3,/,75*,10,/,-3,
SMILES,CHOP UPR activ,Beta apoptosis,CSC inhib,Mdm2-MdmX inh,XBP1 UPR activ,SKKanGAS inh,Mdm2 MdmX conf,others
Cc1cccc(C(=O)NC2CC3CCCC(C2)N3C(=O)Nc2ccccc2)c1 (stereo unspecified),0,5,-15,0,-8,-6,/,
COc1cc(Cl)ccc1NC(=S)N(CCCN1CCOCC1)Cc1cn(C)c2ccccc12,1,-12,8,55*,-2,0,22,
COc1ccc(C2c3c(ncn(Cc4ccco4)c3=N)Oc3ccc4ccccc4c32)cc1 (stereo unspecified),3,-3,94*,88*,0,11,53*,Full FLuc ctr=89*
O=C(CNC(=O)c1ccc2c(c1)OCO2)N/N=C/c1cc(Br)ccc1O,-1,81*,/,52*,1,61*,58*,Full FLuc ctr=47*
CCC1CCCCN1C(=O)COc1ccc2c3c(c(=O)oc2c1)CCC3 (stereo unspecified),-2,-1,/,18,-1,/,/,
Cc1nc2c(-c3ccccc3)cnn2c(N)c1-c1ccccc1,-5,6,28,83*,-10,4,77*,Full FLuc ctr=148*
CCN(CC)CCCNC(=O)Cn1cnc2sc(C)c(S(=O)(=O)N3CCC(C)CC3)c2c1=O,-1,-8,-15,-7,-2,-3,/,
O=C(O)c1ccccc1C(=O)c1ccc2c(c1)CCC2,1,-3,-11,1,1,3,/,
Cc1cccc(NC(=O)c2ccc(C3SCC(=O)N3CCc3ccccc3)cc2)c1 (stereo unspecified),2,37,0,54*,-1,16,25,
CC(C)(C)[C@H]1COC(=O)CC/C=C\C[C@@H](CC(=O)N(CCO)Cc2ccccc2)C(=O)N1,2,-1,0,8,3,/,/,
COCc1cc(=O)[nH]c(Nc2nc(C)c3cc(OC)ccc3n2)n1,-2,-3,1,9,5,5,/,
COc1ccc(-c2cc3c(=O)n(CC(=O)NCCCN4CCC(N5CCCCC5)CC4)nc(C)n3n2)cc1,3,-12,-16,99*,3,-1,100*,Full FLuc ctr=46*
CCOC(=O)C1=C(N)Oc2cc(O)ccc2C1c1cccnc1 (stereo unspecified),0,-4,-19,24,4,3,/,
Cc1nn(Cc2ccc(Cl)cc2)c(C)c1NC(=O)c1cc(C(C)C)on1,2,8,5,31,4,4,/,

# Screening results from PubChem.
